The text below walks through data of the array DNA melting data of Ke et al. (doi:10.1101/2024.01.08.574731).

Data set [1] in a line: folding enthalpy; higher = less favourable; fluorescence melt of hairpins on a sequencing array, two-state fit. As to conditions: sodium 0.088 M. In short, it runs like this:
(§1)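 Hairpins were imaged by Cy3 fluorescence on a sequenced MiSeq flow cell with annealed Cy3 and quencher oligos, in 50 mM Na-HEPES pH 8.0, 25 mM NaCl, in 2.5 °C steps up to 60 °C. Bootstrapped two-state fits of normalised signals gave melting temperature and folding enthalpy. Four replicates were combined by inverse variance, and fitted temperatures were raised by 9.35 °C to match UV melts.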

Data set [2] can be described thus: melting temperature; fluorescence melt of hairpins on a sequencing array, two-state fit, raised by 9.35 °C to match UV melts. The conditions noted are these: sodium 0.088 M. The procedure, abridged: as §1

For GTAGACCGAAAGGTTAC (((.(((....)))))), the folding enthalpy in data set [1] was -16.7 kcal/mol. Also, the Tm in data set [2] was determined as 38.5 °C.
For GTAGACGAAAGTCCGTAC ((((((....)))..))) the same measures were -8.44 kcal/mol and 21 °C.
For the sequence GTAGACGAAAGTCGATAC ((((((....)))..))), the folding enthalpy in data set [1] was -11.2 kcal/mol. In data set [2], the Tm amounted to 34.7 °C.
For GTAGACGAAAGTCTGTAC ((((((....)))..))) the same measures were -11.6 kcal/mol and 36.8 °C.
Take GTAGACGGAAACGTCCAC ((.((((....)))).)): the folding enthalpy in data set [1] was -13.4 kcal/mol. The Tm in data set [2] was 37.9 °C.
As for GTAGAGCGAAAGCTATAC (((.(((....))).))), in data set [1], the folding enthalpy is -23.4 kcal/mol. Also, the Tm in data set [2] turned out to be 51.6 °C.
For the sequence GTAGAGCGAAAGCTTAC (((.(((....)))))), in data set [1], the folding enthalpy is -12.8 kcal/mol. In data set [2], the Tm is 38.5 °C.
Take GTAGAGGGAAACCCCTAC ((((.((....)).)))): the folding enthalpy in data set [1] is -20.4 kcal/mol. Further, the Tm in data set [2] stood at 39.2 °C.
For GTAGAGGGAAACCTCTGC (.(((((....))))).), in that order: -23.1 kcal/mol and 45.9 °C.
For GTAGATACGAAAGTATAC (((..(((....)))))), the folding enthalpy in data set [1] was -11.6 kcal/mol. Besides, the Tm in data set [2] amounted to 25.4 °C.
For GTAGATCCGAAAGGATAC (((..(((....)))))), in that order: -11.1 kcal/mol and 30.4 °C.
For GTAGATCGAAAGATTTAC (((.(((....))).))), the folding enthalpy in data set [1] is -30.4 kcal/mol. In data set [2], the Tm worked out at 39.5 °C.
Regarding GTAGCACGAAAGTGTTAC (((.(((....))).))), the folding enthalpy in data set [1] was -29.2 kcal/mol. For the same sequence, in data set [2], the Tm is 51.5 °C.
GTAGCAGAAATGCTAC ((((((....)))))): the folding enthalpy in data set [1] is -35.4 kcal/mol. Moreover, in data set [2], the Tm was determined as 55.9 °C.
For GTAGCAGGAAACTGCTGC (.(((((....))))).), in that order: -26.2 kcal/mol and 55.5 °C.
As to GTAGCCACGAAAGTGTAC (((..(((....)))))), the folding enthalpy in data set [1] was -9.72 kcal/mol. Moreover, in data set [2], the Tm came out at 22.3 °C.
As to GTAGCCGAAAGGCAGTAC ((((((....)))..))), the folding enthalpy in data set [1] is -9.03 kcal/mol. Further, the Tm in data set [2] turned out to be 30.4 °C.
For the sequence GTAGCCGAAAGGCTATAC ((((((....)))..))), in data set [1], the folding enthalpy was -10.2 kcal/mol. Moreover, in data set [2], the Tm came to 47.1 °C.
For the sequence GTAGCCGAAAGGCTGTAC ((((((....)))..))), the folding enthalpy in data set [1] is -9.24 kcal/mol. Further, the Tm in data set [2] stood at 31.2 °C.
With GTAGCCGAAAGGCTTTAC ((((((....)))..))), the folding enthalpy in data set [1] is -7 kcal/mol. In addition, the Tm in data set [2] was 27.3 °C.
For GTAGCCGGAAACGACTAC ((((.((....)).)))), in that order: -34.4 kcal/mol and 46.6 °C.
For GTAGCGCGAAAGCGTTAC (((.(((....))).))) the same measures were -23.1 kcal/mol and 58.3 °C.
GTAGCGGCGAAAGCCTAC (((..(((....)))))): in data set [1], the folding enthalpy was -10.4 kcal/mol. Besides, in data set [2], the Tm amounted to 29.9 °C.
For GTAGCTCCGAAAGGATAC (((..(((....)))))) the same measures were -14.6 kcal/mol and 25.4 °C.
For GTAGCTCGAAAGAGGTAC (((.(((....))).))), in that order: -38 kcal/mol and 56.7 °C.
GTAGCTCGAAAGAGTTAC (((.(((....))).))): in data set [1], the folding enthalpy was -33.6 kcal/mol. Further, in data set [2], the Tm turned out to be 50.6 °C.
GTAGCTGGAAACAGCTAC (((((((....))))))): the folding enthalpy in data set [1] is -39 kcal/mol. The Tm in data set [2] worked out at 66 °C.
Consider GTAGGACGAAAGTCTAC (((.(((....)))))), for which the folding enthalpy in data set [1] was -17.2 kcal/mol. Moreover, in data set [2], the Tm came out at 43 °C.
As for GTAGGAGGAAACTCCTAC (((((((....))))))), the folding enthalpy in data set [1] is -38 kcal/mol. Also, in data set [2], the Tm is 57.5 °C.
Regarding GTAGGAGGAAACTCTTAC (((.(((....))).))), in data set [1], the folding enthalpy was -17.8 kcal/mol. In data set [2], the Tm was 34.8 °C.
In the case of GTAGGCACGAAAGTGTAC (((..(((....)))))), the folding enthalpy in data set [1] is -13.6 kcal/mol. Moreover, the Tm in data set [2] came out at 29.8 °C.
For GTAGGCCGAAAGGCTTAC (((.(((....))).))), the folding enthalpy in data set [1] is -21.2 kcal/mol. The Tm in data set [2] was determined as 55.4 °C.
For GTAGGCGAAAGCCACTAC ((((((....)))..))), in that order: -11.9 kcal/mol and 47.3 °C.
For GTAGGCGAAAGCCTATAC ((((((....)))..))) the same measures were -9.56 kcal/mol and 45.2 °C.
As for GTAGGCGGAAACACCTAC (((((.(....).))))), in data set [1], the folding enthalpy was -25.8 kcal/mol. In addition, the Tm in data set [2] was 44.5 °C.
On to GTAGGCGGAAACGCCTGC (.(((((....))))).), for which the folding enthalpy in data set [1] was -18.6 kcal/mol. Further, in data set [2], the Tm is 56.7 °C.
